Test results as given in ChEMBL document CHEMBL4715736, “Identification of anticancer agents based on the thieno[2,3-b]pyridine and 1H-pyrazole molecular scaffolds” (2016).

Tests used:
Type in all cases: functional
K562 = test: Growth inhibition of human K562 cells assessed as cell growth at 0.01 uM incubated for 48 hrs by sulforhodamine B assay relative to control; settings: read-out: Activity
NCI-H23 = test: Growth inhibition of human NCI-H23 cells assessed as cell growth at 0.01 uM incubated for 48 hrs by sulforhodamine B assay relative to control; settings: read-out: Activity
HCC 2998 = test: Growth inhibition of human HCC 2998 cells assessed as cell growth at 0.01 uM incubated for 48 hrs by sulforhodamine B assay relative to control; settings: read-out: Activity
In short: (§1)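 NCI Developmental Therapeutics Program NCI60 panel. Compounds that were active in the 10 µM one-dose screen went on to dose–response testing. Growth at each concentration is expressed relative to untreated control (100%). GI50 (concentration giving 50% of maximal inhibition of proliferation) and TGI (concentration giving total growth inhibition) were derived from the curves.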

OVCAR-8 [1] = test: Growth inhibition of human OVCAR-8 cells assessed as cell growth at 0.01 uM incubated for 48 hrs by sulforhodamine B assay relative to control; settings: read-out: Activity
NCI/ADR-RES = test: Growth inhibition of human NCI/ADR-RES cells assessed as cell growth at 0.01 uM incubated for 48 hrs by sulforhodamine B assay relative to control; settings: read-out: Activity
786-0 [2] = test: Growth inhibition of human 786-0 cells assessed as cell growth at 0.01 uM incubated for 48 hrs by sulforhodamine B assay relative to control; settings: read-out: Activity; in short: as §1
PC-3 [3] = test: Growth inhibition of human PC-3 cells assessed as cell growth at 0.01 uM incubated for 48 hrs by sulforhodamine B assay relative to control; settings: read-out: Activity
DU-145 = test: Growth inhibition of human DU-145 cells assessed as cell growth at 0.01 uM incubated for 48 hrs by sulforhodamine B assay relative to control; settings: read-out: Activity; in short: as §1
MCF7 = test: Growth inhibition of human MCF7 cells assessed as cell growth at 0.01 uM incubated for 48 hrs by sulforhodamine B assay relative to control; settings: read-out: Activity
T47D = test: Growth inhibition of human T47D cells assessed as cell growth at 0.01 uM incubated for 48 hrs by sulforhodamine B assay relative to control; settings: read-out: Activity
NCI-H322M = test: Growth inhibition of human NCI-H322M cells assessed as cell growth at 0.1 uM incubated for 48 hrs by sulforhodamine B assay relative to control; settings: read-out: Activity
Malme-3M = test: Growth inhibition of human Malme-3M cells assessed as cell growth at 0.1 uM incubated for 48 hrs by sulforhodamine B assay relative to control; settings: read-out: Activity
M14 = test: Growth inhibition of human M14 cells assessed as cell growth at 0.1 uM incubated for 48 hrs by sulforhodamine B assay relative to control; settings: read-out: Activity
IGROV-1 [4] = test: Growth inhibition of human IGROV-1 cells assessed as cell growth at 0.1 uM incubated for 48 hrs by sulforhodamine B assay relative to control; settings: read-out: Activity
MDA-MB-231 [5] = test: Growth inhibition of human MDA-MB-231 cells assessed as cell growth at 0.1 uM incubated for 48 hrs by sulforhodamine B assay relative to control; settings: read-out: Activity
SR = test: Growth inhibition of human SR cells assessed as cell growth at 1 uM incubated for 48 hrs by sulforhodamine B assay relative to control; settings: read-out: Activity
HOP-62 = test: Growth inhibition of human HOP-62 cells assessed as cell growth at 1 uM incubated for 48 hrs by sulforhodamine B assay relative to control; settings: read-out: Activity
HCT-116 = test: Growth inhibition of human HCT-116 cells assessed as cell growth at 1 uM incubated for 48 hrs by sulforhodamine B assay relative to control; settings: read-out: Activity
OVCAR-3 [6] = test: Growth inhibition of human OVCAR-3 cells assessed as cell growth at 1 uM incubated for 48 hrs by sulforhodamine B assay relative to control; settings: read-out: Activity
786-0 [7] = test: Growth inhibition of human 786-0 cells assessed as cell growth at 1 uM incubated for 48 hrs by sulforhodamine B assay relative to control; settings: read-out: Activity; in short: as §1
PC-3 [8] = test: Growth inhibition of human PC-3 cells assessed as cell growth at 1 uM incubated for 48 hrs by sulforhodamine B assay relative to control; settings: read-out: Activity
MDA-MB-231 [9] = test: Growth inhibition of human MDA-MB-231 cells assessed as cell growth at 1 uM incubated for 48 hrs by sulforhodamine B assay relative to control; settings: read-out: Activity
SNB-19 = test: Growth inhibition of human SNB-19 cells assessed as cell growth at 100 uM incubated for 48 hrs by sulforhodamine B assay relative to control; settings: read-out: Activity
SK-MEL-28 = test: Growth inhibition of human SK-MEL-28 cells assessed as cell growth at 100 uM incubated for 48 hrs by sulforhodamine B assay relative to control; settings: read-out: Activity
SK-MEL-5 = test: Growth inhibition of human SK-MEL-5 cells assessed as cell growth at 100 uM incubated for 48 hrs by sulforhodamine B assay relative to control; settings: read-out: Activity
IGROV-1 [10] = test: Growth inhibition of human IGROV-1 cells assessed as cell growth at 100 uM incubated for 48 hrs by sulforhodamine B assay relative to control; settings: read-out: Activity
OVCAR-3 [11] = test: Growth inhibition of human OVCAR-3 cells assessed as cell growth at 100 uM incubated for 48 hrs by sulforhodamine B assay relative to control; settings: read-out: Activity
OVCAR-5 = test: Growth inhibition of human OVCAR-5 cells assessed as cell growth at 100 uM incubated for 48 hrs by sulforhodamine B assay relative to control; settings: read-out: Activity
A498 = test: Growth inhibition of human A498 cells assessed as cell growth at 100 uM incubated for 48 hrs by sulforhodamine B assay relative to control; settings: read-out: Activity; in short: as §1
NCI-H522 = test: Growth inhibition of human NCI-H522 cells incubated for 48 hrs by sulforhodamine B assay
In short: (§2)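 NCI60 panel at the NCI Developmental Therapeutics Program. Only compounds active in the 10 µM screen went to dose-response testing. GI50, the concentration giving 50% of maximal inhibition of proliferation, and TGI, the concentration giving total growth inhibition, were derived from the dose-response curves.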

SNB-75 = test: Growth inhibition of human SNB-75 cells incubated for 48 hrs by sulforhodamine B assay
In short: (§3)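 NCI DTP 60-line human tumour panel. Dose-response curves were run only for ligands active in the initial 10 µM screen. GI50 (concentration giving 50% of maximal inhibition of proliferation) and TGI (concentration giving total growth inhibition) were derived from these curves.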

UACC-257 = test: Growth inhibition of human UACC-257 cells incubated for 48 hrs by sulforhodamine B assay; in short: as §3
OVCAR-8 [12] = test: Growth inhibition of human OVCAR-8 cells incubated for 48 hrs by sulforhodamine B assay; in short: as §3
MDA-MB-231 [13] = test: Growth inhibition of human MDA-MB-231 cells incubated for 48 hrs by sulforhodamine B assay; in short: as §2
MDA-MB-468 = test: Growth inhibition of human MDA-MB-468 cells incubated for 48 hrs by sulforhodamine B assay; in short: as §2
[14] = read-out: LC50 (the source's name)

`Nc1c(C(=O)Nc2ccccc2)sc2nc3c(cc12)CN(Cc1ccccc1)CC3` showed a growth at 0.01 µM (K562) of 98%, a growth at 0.01 µM (NCI-H23) of 97% and a growth at 0.01 µM (HCC 2998) of 90%. For the same compound, the growth at 0.01 µM (OVCAR-8 [1]) was 100%, the growth at 0.01 µM (NCI/ADR-RES) was 103% and the growth at 0.01 µM (786-0 [2]) was 96%. For the same compound, the growth at 0.01 µM (PC-3 [3]) was 95%, the growth at 0.01 µM (DU-145) was 106% and the growth at 0.01 µM (MCF7) was 93%. The growth at 0.01 µM (T47D) was 99%, the growth at 0.1 µM (NCI-H322M) was 93% and the growth at 0.1 µM (Malme-3M) was 88%. The growth at 0.1 µM (M14) was 91%, the growth at 0.1 µM (IGROV-1 [4]) was 98% and the growth at 0.1 µM (MDA-MB-231 [5]) was 100%. For the same compound, the growth at 1 µM (SR) was 82%, the growth at 1 µM (HOP-62) was 88% and the growth at 1 µM (HCT-116) was 86%. For the same compound, the growth at 1 µM (OVCAR-3 [6]) was 100%, the growth at 1 µM (786-0 [7]) was 106% and the growth at 1 µM (PC-3 [8]) was 89%. It also gave a growth at 1 µM (MDA-MB-231 [9]) of 92%, a growth at 100 µM (SNB-19) of 25% and a growth at 100 µM (SK-MEL-28) of 28%. The growth at 100 µM (SK-MEL-5) was 16%, the growth at 100 µM (IGROV-1 [10]) was 32% and the growth at 100 µM (OVCAR-3 [11]) was 20%. The growth at 100 µM (OVCAR-5) was 66%, the growth at 100 µM (A498) was 42% and the GI50 (NCI-H522) was 32.5 µM. The LC50 (NCI-H522) was greater than 100 µM, the TGI (NCI-H522) was greater than 100 µM and the GI50 (SNB-75) was 1.32 µM. The TGI (SNB-75) was 3.5 µM, the GI50 (UACC-257) was 52.8 µM and the LC50 (concentration killing 50% of cells) (UACC-257) was greater than 100 µM. The TGI (UACC-257) was greater than 100 µM, the GI50 (OVCAR-8 [12]) was 16.8 µM and the TGI (OVCAR-8 [12]) was greater than 100 µM. The CC50 (OVCAR-8 [12]; [14]) was greater than 100 µM, the GI50 (MDA-MB-231 [13]) was 5.81 µM and the TGI (MDA-MB-231 [13]) was greater than 100 µM. For the same compound, the CC50 (MDA-MB-231 [13]; [14]) was greater than 100 µM, the GI50 (MDA-MB-468) was 17 µM and the TGI (MDA-MB-468) was greater than 100 µM. For the same compound, the CC50 (MDA-MB-468; [14]) was greater than 100 µM.
